In ChEMBL document CHEMBL1156727, “Synthesis and evaluation of curcumin analogues as potential thioredoxin reductase inhibitors” (Bioorg Med Chem, 2008):
The source made the active and inactive calls. The calls are words filed in the database; no cut-off is given here.

Key:
[1] = Inhibition of TrxR preincuabatd for 4 mins
[2] = system: MCF7; test: Cytotoxicity against TrxR overexpressing human doxorubicin-resistant MCF7 cells after 48 hrs by MTT assay; assay type: functional
In short: (§1)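 Cells grown in RPMI 1640 with 10% fetal calf serum, penicillin/streptomycin and 2 mM L-glutamine at 37 °C under 5% CO2. Seeded 1×10⁴/well and left overnight, then exposed 48 h to 0–100 µM. MTT was added for 4 h at 37 °C and formazan dissolved in DMSO, read at 570 nm. Run in quadruplicate; GC50 is the concentration giving 50% of control viability.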

[3] = system: A549; test: Cytotoxicity against TrxR overexpressing human cis-diammine-dichloroplatinum (II)-resistant A549 cells after 48 hrs by MTT assay; assay type: functional
In short: as §1

[4] = system: HepG2; test: Cytotoxicity against TrxR overexpressing human HepG2 cells after 48 hrs by MTT assay; assay type: functional
In short: as §1

[5] = system: A549; test: Cytotoxicity against TrxR overexpressing human A549 cells after 48 hrs by MTT assay; assay type: functional
In short: as §1

[6] = Inhibition of TrxR preincuabatd for 2 hrs
[7] = molecular target: T1, Thioredoxin reductase (Homo sapiens) (UniProt Q16881+Q9NNW7+Q86VQ6); test: Inhibition of TrxR in human HeLa cells at 50 uM after 12 hrs by insulin reduction assay; assay type: cell-based
In short: (§2)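 Cells (1.5×10⁶) in RPMI 1640 were exposed 12 h; controls got <1% DMSO. Cells were trypsinized and lysed in Tris pH 7.4/Triton/deoxycholate/SDS buffer with protease inhibitors, then spun at 16,000g. Lysate was incubated 30 min at 37 °C with 2.5 mg/ml bovine insulin, NADPH and Trx in HEPES/EDTA pH 7.4. The reaction was stopped with guanidine-HCl/DTNB and read at A412. A no-Trx mixture served as background; activity is % of control, n≥3.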

[8] = Inhibition of TrxR preincuabatd for 2 hrs followed by ultrafiltration
[9] = molecular target: T1, Thioredoxin reductase (Homo sapiens); test: Inhibition of TrxR in human MCF7 cells at 50 uM after 12 hrs by insulin reduction assay; assay type: cell-based
In short: as §2

IC50 [1] [µM] | Structure (SMILES) | GC50 [5] [µM] | also measured
50 | O=C(/C=C(O)/C=C/c1ccc(O)cc1)/C=C/c1ccccc1Br |  | 
> 100 | COc1ccc(/C=C/C(=O)/C=C(O)/C=C/c2ccc(OC)c(OC)c2)cc1OC [DIMETHYLCURCUMIN] |  | 
> 100 | O=C(/C=C(O)/C=C/c1ccccc1)/C=C/c1ccccc1 |  | 
0.8 | COc1ccc(/C=C/C(=O)/C=C(O)/C=C/c2ccc(CO)o2)cc1 |  | GC50 [2]: 10 µM; GC50 [3]: 12.1 µM; GC50 [4]: >100 µM
0.5 | COc1cc(/C=C/C(=O)/C=C(O)/C=C/c2ccc(C)o2)ccc1O | >100 | GC50 [3]: 39.4 µM
5.1 | COc1cc(/C=C2\CCC/C(=C\c3ccc(O)cc3)C2=O)ccc1O | >100 | 
62.2 | CN(C)c1ccc(/C=C/C(=O)/C=C(O)/C=C/c2ccc(CO)o2)cc1 |  | GC50 [4]: >100 µM
57 | COc1cc(/C=C/C(O)=C/C(=O)/C=C/c2ccccc2)ccc1O |  | 
23.3 | O=C(/C=C(O)/C=C/c1ccc(O)cc1)/C=C/c1ccccc1 | 41.3 | 
1 | COc1cc(/C=C/C(O)=C/C(=O)/C=C/c2ccc(CO)o2)ccc1O | >100 | GC50 [2]: 10.6 µM; GC50 [3]: 35.8 µM; GC50 [4]: >100 µM
20 | COc1cc(/C=C/C(O)=C/C(=O)/C=C/c2ccc(O)cc2)ccc1O [DEMETHOXYCURCUMIN] |  | 
38.3 | COc1cc(/C=C/C(=O)CC(=O)/C=C/c2ccc(O)c(OC)c2)ccc1O [CURCUMIN] | 18.2 | GC50 [3]: 73 µM; IC50 [6]: 4.2 µM
20 | O=C(/C=C(O)/C=C/c1cccs1)/C=C/c1ccc(O)cc1 |  | 
24.9 | COc1cc(/C=C2\CCC/C(=C\c3ccc(O)cc3)C2=O)cc(OC)c1OC |  | 
> 100 | COc1ccc(/C=C/C(=O)/C=C(O)/C=C/c2ccc(OC)cc2)cc1 |  | GC50 [2]: >100 µM; GC50 [3]: >100 µM
1.6 | O=C(/C=C(O)/C=C/c1ccco1)/C=C/c1ccco1 | 66.4 | GC50 [2]: 33.6 µM
13.8 | COc1cc(/C=C/C(=O)/C=C(O)/C=C/c2ccc(O)cc2)cc(OC)c1OC | 60.1 | 
> 100 | O=C(/C=C/c1ccc(O)cc1)CC(=O)/C=C/c1ccc(O)cc1 [BISDEMETHOXYCURCUMIN] |  | 
2 | COc1cc(/C=C/C(=O)/C=C(O)/C=C/c2ccc(CO)o2)cc(OC)c1OC | >100 | GC50 [4]: >100 µM
0.3 | Cc1ccc(/C=C/C(=O)/C=C(O)/C=C/c2ccc(C)o2)o1 | 52.9 | Activity [7]: Active; GC50 [2]: 48.5 µM; Activity [8]: Active; GC50 [3]: 59.6 µM; Activity [9]: Active; GC50 [4]: >100 µM
1.3 | O=C(/C=C(O)/C=C/c1ccc(CO)o1)/C=C/c1ccccc1 |  | GC50 [4]: >100 µM
